Results on 18 compounds are retold here after ChEMBL document CHEMBL1140564, “Macrocyclic ureas as potent and selective Chk1 inhibitors: an improved synthesis, kinome profiling, structure-activity relationships, and preliminary pharmacokinetics” (Bioorg Med Chem Lett, 2007).

The EC50 is the concentration giving half of the maximal effect. For orientation: AUC means concentration integrated over time. Read a high AUC as high exposure. A word on the IC50: it is the concentration at which inhibition is half-maximal. A low value points to greater potency.

Activity calls are given as the source filed them. The calls are words filed in the database; no cut-off is given here.

The test system of one data set is NCI-H1299. Nature of the data set: Inhibition of doxorubicin-induced cell cycle arrest in H1299 cells at G2/M phase by FACS assay. The format is functional, cell-based. As to conditions: Homo sapiens. The essentials: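 H1299 cells treated with 500 nM doxorubicin to induce G2/M arrest, with or without inhibitor at various concentrations, up to 10 μM. Cells stained with propidium iodide and DNA content analysed by FACS. EC50 for abrogation of the Dox-induced G2/M checkpoint.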
Background: A flow cytometer gives signals particle by particle.
`N#Cc1ncc2nc1OC/C=C\COc1cc(N)c(Cl)cc1NC(=O)N2` gave a half-maximal effective concentration (EC50) below 0.03 µM.
Take `N#Cc1ncc2nc1OC/C=C\COc1cc(OC(=O)N3CCC(N4CCCCC4)CC3)c(Cl)cc1NC(=O)N2`: the half-maximal effective concentration (EC50) was above 10 µM.
For the compound `N#Cc1ncc2nc1OCCCCOc1cc(N3CCOC3=O)c(Cl)cc1NC(=O)N2`, the outcome was inactive.
`N#Cc1ncc2nc1OC/C=C\COc1cc(OCCN3CCOCC3)c(Cl)cc1NC(=O)N2` yielded an EC50 above 10 µM.
The same measure, in the same setting: the same measure for `N#Cc1ncc2nc1OC/C=C\COc1cc(NCc3cncs3)c(Cl)cc1NC(=O)N2`: 0.2 µM.
`N#Cc1ncc2nc1OCCCCOc1cc(NC(=O)OCCN3CCOCC3)c(Cl)cc1NC(=O)N2` registered a 50% effective concentration (EC50) above 10 µM.
Same read-out and setting: the same measure for `N#Cc1ncc2nc1OC/C=C\COc1cc(OCCCN3CCOCC3)c(Cl)cc1NC(=O)N2`: above 10 µM.
With `N#Cc1ncc2nc1OCCCCOc1cc(NC(=O)c3ccncc3)c(Cl)cc1NC(=O)N2`, the outcome was inactive.
Still for that read-out and setting: the same measure for `N#Cc1ncc2nc1OCCCCOc1cc(O)c(Cl)cc1NC(=O)N2`: “inactive”; for `CCNc1cc2c(cc1Cl)NC(=O)Nc1cnc(C#N)c(n1)OCCCCO2`: “inactive”.
In turn, `C[C@H](N)C(=O)Nc1cc2c(cc1Cl)NC(=O)Nc1cnc(C#N)c(n1)OC/C=C\CO2` showed a 50% effective concentration (EC50) of 0.09 µM.
`CNc1cc2c(cc1Cl)NC(=O)Nc1cnc(C#N)c(n1)OC/C=C\CO2` had an EC50 above 10 µM.
Turning to `CN(C)c1cc2c(cc1Cl)NC(=O)Nc1cnc(C#N)c(n1)OCCCCO2`, the EC50 is 0.54 µM.
Compound `N#Cc1ncc2nc1OCCCCOc1ccc(Cl)cc1NC(=O)N2` showed a half-maximal effective concentration (EC50) of 1.3 µM. Compared with the last compound, the EC50 is about 2.4-fold higher.
Same read-out and setting: the same measure for `N#Cc1ncc2nc1OCCCCOc1cc(OC(=O)N3CCC(N4CCCCC4)CC3)c(Cl)cc1NC(=O)N2`: above 10 µM; for `N#Cc1ncc2nc1OC/C=C\COc1cc(NC(=O)c3ccnc(Cl)c3)c(Cl)cc1NC(=O)N2`: above 10 µM.
Same read-out and setting: with `N#Cc1ncc2nc1OC/C=C\COc1cc(OCCO)c(Cl)cc1NC(=O)N2` the figure was 1.9 µM.

Test system in a further data set: not listed separately
Nature of the data set: AUC in mouse plasma at 10 mg/kg. It is filed as ADME, organism-based. More on the design: dose 10 mg/kg.
Conditions: not given
The essentials: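 CD-1 mice received a single intraperitoneal dose of 10 mg/kg. Plasma drug levels were followed over time, and exposure was expressed as AUC in µmol h/L.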
In turn, `N#Cc1ncc2nc1OCCCCCOc1ccc(Cl)cc1NC(=O)N2` registered an AUC of 1500 nM·h.
On the same count and under the same terms, the same measure for `N#Cc1ncc2nc1OCCCCOc1ccc(Cl)cc1NC(=O)N2`: 3800 nM·h.

Test system in a further data set: not listed separately
Nature of the data set: Cell cycle arrest in H1299 cells by accumulation at G2/M phase by FACS assay. The format is functional, cell-based. To be noted: Homo sapiens, NCI-H1299.
`N#Cc1ncc2nc1OC/C=C\COc1cc(N)c(Cl)cc1NC(=O)N2`: the EC50 is above 10 µM.
On the same count and under the same terms, the same measure for `N#Cc1ncc2nc1OC/C=C\COc1cc(OC(=O)N3CCC(N4CCCCC4)CC3)c(Cl)cc1NC(=O)N2`: above 10 µM; for `N#Cc1ncc2nc1OC/C=C\COc1cc(OCCN3CCOCC3)c(Cl)cc1NC(=O)N2`: above 10 µM.
For `N#Cc1ncc2nc1OC/C=C\COc1cc(NCc3cncs3)c(Cl)cc1NC(=O)N2`, the EC50 was above 10 µM.
The same measure, in the same setting: with `N#Cc1ncc2nc1OCCCCOc1cc(NC(=O)OCCN3CCOCC3)c(Cl)cc1NC(=O)N2` the figure was above 10 µM.
Still for that read-out and setting: with `N#Cc1ncc2nc1OC/C=C\COc1cc(OCCCN3CCOCC3)c(Cl)cc1NC(=O)N2` the figure was above 10 µM; with `C[C@H](N)C(=O)Nc1cc2c(cc1Cl)NC(=O)Nc1cnc(C#N)c(n1)OC/C=C\CO2`, above 10 µM.
The same measure, in the same setting: the same measure for `CNc1cc2c(cc1Cl)NC(=O)Nc1cnc(C#N)c(n1)OC/C=C\CO2`: above 10 µM; for `CN(C)c1cc2c(cc1Cl)NC(=O)Nc1cnc(C#N)c(n1)OCCCCO2`: above 10 µM.
`N#Cc1ncc2nc1OCCCCOc1ccc(Cl)cc1NC(=O)N2`: the EC50 is above 10 µM.
On the same count and under the same terms, the same measure for `N#Cc1ncc2nc1OCCCCOc1cc(OC(=O)N3CCC(N4CCCCC4)CC3)c(Cl)cc1NC(=O)N2`: above 10 µM; for `N#Cc1ncc2nc1OC/C=C\COc1cc(NC(=O)c3ccnc(Cl)c3)c(Cl)cc1NC(=O)N2`: above 10 µM; for `N#Cc1ncc2nc1OC/C=C\COc1cc(OCCO)c(Cl)cc1NC(=O)N2`: above 10 µM.

Still in this data set, the particulars now being: Homo sapiens; NCI-H1299.
`N#Cc1ncc2nc1OCCCCOc1cc(N3CCOC3=O)c(Cl)cc1NC(=O)N2`: the outcome was inactive.
Still for that read-out and setting: with `N#Cc1ncc2nc1OCCCCOc1cc(NC(=O)c3ccncc3)c(Cl)cc1NC(=O)N2` the entry was “inactive”; with `N#Cc1ncc2nc1OCCCCOc1cc(O)c(Cl)cc1NC(=O)N2`, “inactive”; with `CCNc1cc2c(cc1Cl)NC(=O)Nc1cnc(C#N)c(n1)OCCCCO2`, “inactive”.

The target of a further data set is T1, Serine/threonine-protein kinase Chk1 (Homo sapiens, UniProt O14757).
T1 sequence (O14757 whole entry): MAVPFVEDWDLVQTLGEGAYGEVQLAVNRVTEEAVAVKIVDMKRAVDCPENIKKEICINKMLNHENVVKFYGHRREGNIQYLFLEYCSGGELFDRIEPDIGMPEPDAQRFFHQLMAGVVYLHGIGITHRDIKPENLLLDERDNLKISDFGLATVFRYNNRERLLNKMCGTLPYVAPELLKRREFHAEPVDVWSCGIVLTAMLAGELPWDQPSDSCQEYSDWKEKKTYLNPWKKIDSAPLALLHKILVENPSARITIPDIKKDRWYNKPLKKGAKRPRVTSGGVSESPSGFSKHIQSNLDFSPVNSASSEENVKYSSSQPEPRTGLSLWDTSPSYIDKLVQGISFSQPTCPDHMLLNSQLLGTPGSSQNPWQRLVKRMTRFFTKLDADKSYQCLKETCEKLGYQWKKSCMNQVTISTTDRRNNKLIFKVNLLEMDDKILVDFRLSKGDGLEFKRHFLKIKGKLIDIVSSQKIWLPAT
As to the kind of experiment: Inhibition of Chk1.
Conditions: not given
`N#Cc1ncc2nc1OC/C=C\COc1cc(N)c(Cl)cc1NC(=O)N2` registered an IC50 of 0.0003 µM. This counts as sub-nanomolar.
The compound `N#Cc1ncc2nc1OC/C=C\COc1cc(OC(=O)N3CCC(N4CCCCC4)CC3)c(Cl)cc1NC(=O)N2` displayed an IC50 of 0.001 µM. Against the preceding compound, the IC50 is about 3.3-fold higher.
As for `N#Cc1ncc2nc1OCCCCOc1cc(N3CCOC3=O)c(Cl)cc1NC(=O)N2`, inhibition was half-maximal at 0.006 µM (IC50).
Still for that read-out and setting: the same measure for `N#Cc1ncc2nc1OC/C=C\COc1cc(OCCN3CCOCC3)c(Cl)cc1NC(=O)N2`: 0.001 µM.
The compound `N#Cc1ncc2nc1OC/C=C\COc1cc(NCc3cncs3)c(Cl)cc1NC(=O)N2` showed an IC50 of 0.004 µM. Compared with the last compound, the IC50 is about 4-fold higher.
Still for that read-out and setting: the same measure for `N#Cc1ncc2nc1OCCCCOc1cc(NC(=O)OCCN3CCOCC3)c(Cl)cc1NC(=O)N2`: 0.003 µM; for `N#Cc1ncc2nc1OC/C=C\COc1cc(OCCCN3CCOCC3)c(Cl)cc1NC(=O)N2`: 0.0003 µM.
`N#Cc1ncc2nc1OCCCCOc1cc(NC(=O)c3ccncc3)c(Cl)cc1NC(=O)N2` returned an IC50 of 0.004 µM.
The same measure, in the same setting: the same measure for `N#Cc1ncc2nc1OCCCCOc1cc(O)c(Cl)cc1NC(=O)N2`: 0.0003 µM; for `CCNc1cc2c(cc1Cl)NC(=O)Nc1cnc(C#N)c(n1)OCCCCO2`: 0.003 µM.
Same read-out and setting: the same measure for `C[C@H](N)C(=O)Nc1cc2c(cc1Cl)NC(=O)Nc1cnc(C#N)c(n1)OC/C=C\CO2`: 0.003 µM; for `CNc1cc2c(cc1Cl)NC(=O)Nc1cnc(C#N)c(n1)OC/C=C\CO2`: 0.002 µM.
Same read-out and setting: with `CN(C)c1cc2c(cc1Cl)NC(=O)Nc1cnc(C#N)c(n1)OCCCCO2` the figure was 0.002 µM.
The compound `N#Cc1ncc2nc1OCCCCOc1cc(OC(=O)N3CCC(N4CCCCC4)CC3)c(Cl)cc1NC(=O)N2` displayed a concentration for half-maximal inhibition (IC50) of 0.001 µM.
Still for that read-out and setting: with `N#Cc1ncc2nc1OC/C=C\COc1cc(NC(=O)c3ccnc(Cl)c3)c(Cl)cc1NC(=O)N2` the figure was 0.006 µM.
The compound `N#Cc1ncc2nc1OC/C=C\COc1cc(OCCO)c(Cl)cc1NC(=O)N2` registered an IC50 of 0.001 µM. Against the preceding compound, the IC50 is about 6-fold lower.

A further data set concerns HeLa. Nature of the data set: Cytotoxicity against HeLa cells by MTS assay. The format is functional, cell-based. As to conditions: Homo sapiens.
Turning to `N#Cc1ncc2nc1OC/C=C\COc1cc(N)c(Cl)cc1NC(=O)N2`, the 50% effective concentration (EC50) was above 59.3 µM.
For the compound `N#Cc1ncc2nc1OC/C=C\COc1cc(OC(=O)N3CCC(N4CCCCC4)CC3)c(Cl)cc1NC(=O)N2`, the EC50 came out at 1.2 µM. This lies in the single-digit micromolar range.
The same measure, in the same setting: with `N#Cc1ncc2nc1OCCCCOc1cc(N3CCOC3=O)c(Cl)cc1NC(=O)N2` the figure was above 59.3 µM.
Take `N#Cc1ncc2nc1OC/C=C\COc1cc(OCCN3CCOCC3)c(Cl)cc1NC(=O)N2`: the 50% effective concentration (EC50) is 14.1 µM.
In turn, `N#Cc1ncc2nc1OC/C=C\COc1cc(NCc3cncs3)c(Cl)cc1NC(=O)N2` showed a concentration giving a half-maximal response (EC50) of 13.6 µM. The EC50 values of the last two compounds are within 1.5-fold of each other.
Same read-out and setting: with `N#Cc1ncc2nc1OCCCCOc1cc(NC(=O)OCCN3CCOCC3)c(Cl)cc1NC(=O)N2` the figure was above 59.3 µM; with `N#Cc1ncc2nc1OC/C=C\COc1cc(OCCCN3CCOCC3)c(Cl)cc1NC(=O)N2`, 1.9 µM; with `N#Cc1ncc2nc1OCCCCOc1cc(NC(=O)c3ccncc3)c(Cl)cc1NC(=O)N2`, 24.3 µM.
Same read-out and setting: the same measure for `N#Cc1ncc2nc1OCCCCOc1cc(O)c(Cl)cc1NC(=O)N2`: above 59.3 µM.
The same measure, in the same setting: with `CCNc1cc2c(cc1Cl)NC(=O)Nc1cnc(C#N)c(n1)OCCCCO2` the figure was above 59.3 µM; with `C[C@H](N)C(=O)Nc1cc2c(cc1Cl)NC(=O)Nc1cnc(C#N)c(n1)OC/C=C\CO2`, above 59.3 µM; with `CNc1cc2c(cc1Cl)NC(=O)Nc1cnc(C#N)c(n1)OC/C=C\CO2`, above 59.3 µM.
`CN(C)c1cc2c(cc1Cl)NC(=O)Nc1cnc(C#N)c(n1)OCCCCO2`: a half-maximal effect (EC50) was put at 54.5 µM.
The same measure, in the same setting: with `N#Cc1ncc2nc1OCCCCOc1ccc(Cl)cc1NC(=O)N2` the figure was 57.6 µM; with `N#Cc1ncc2nc1OCCCCOc1cc(OC(=O)N3CCC(N4CCCCC4)CC3)c(Cl)cc1NC(=O)N2`, 2.8 µM.
For `N#Cc1ncc2nc1OC/C=C\COc1cc(NC(=O)c3ccnc(Cl)c3)c(Cl)cc1NC(=O)N2`, the half-maximal effective concentration (EC50) was found to be 5.4 µM.
Same read-out and setting: the same measure for `N#Cc1ncc2nc1OC/C=C\COc1cc(OCCO)c(Cl)cc1NC(=O)N2`: above 59.3 µM.
